From publication PMC2532710 (Nucleic Acids Research, 2008)
Several values for one entry are separate records, joined by “and”; a condition that tells them apart may be missing. Equal values may be shown once.

Tests used:
linear dsDNA = conditions: cited from earlier work
[1] = system: RecG binding to HJ substrate; test: RecG/; parameters: species or system Escherichia coli
HJ substrate [2] = test: dissociation from HJ; assay type: binding
Flayed fork = test: 2-AP titration Kd, flayed fork; assay type: binding; conditions: Kd ratio, n = 1
Method in brief: (§1)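 Each substrate carried 2-AP at strand 4, position 2 and was used at 0.1 μM in 20 mM Tris-HCl pH 7.8, 25 mM NaCl, 1 mM EDTA, 1.6% DMSO at 24°C. Peptide dimer added in 2-fold steps from 0.003125 μM, 3 min each. Excitation 315 nm, emission 330–430 nm. Adenine background subtracted, 365–375 nm averaged. Fc fitted by least squares to pooled 2–3 dilution series. Value given as Kd relative to HJ Kd.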

HJ substrate [3] = test: 2-AP fluorescence quenching, HJ substrate; assay type: binding
Method in brief: (§2)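 Substrates were annealed from oligos (boiled 5 min, slow-cooled), gel-purified on native 12% PAGE and quantified spectrophotometrically. After ≥10 min equilibration, emission was read at 330–430 nm (excitation 315 nm). Adenine-substituted spectra were subtracted, and fold decrease at 370 nm was taken versus no peptide.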

Lagging strand fork = test: 2-AP titration Kd, lagging strand fork; assay type: binding; conditions: Kd ratio, n = 1
Method in brief: as §1

flayed duplex molecule = test: 2-AP fluorescence quenching, flayed duplex; assay type: binding
Method in brief: as §2

Question: Which “interaction with linear dsDNA” value (linear dsDNA) does the source give for (WRWYCR)2 (disulfide) here?
Answer: not with linear dsDNA

Question: And the “binding to dsDNA” value (linear dsDNA; high concentrations)?
Answer: binds to dsDNA nonspecifically at high concentrations

Question: And the “mechanism of inhibition of RecG” value [1]?
Answer: competitive mechanism

Question: What about the “inhibition of RecG binding to HJ” value ([1]; 0.02 μM RecG, 0.025 μM peptide dimer, 2 nM HJ) of the same substance?
Answer: strongly inhibited

Question: What about the “inhibition of RecG binding to HJ” value ([1]; 0.02 μM RecG, 0.1 μM peptide, 2 nM HJ) of the same substance?
Answer: almost completely inhibited

Question: What about the “inhibition of RecG binding to HJ” value ([1]; 0.2 μM RecG, 0.025 μM peptide) of the same substance?
Answer: only weak inhibition

Question: What about the “inhibition of RecG–DNA complexes, order of addition” value ([1]; data not shown, Saha and Segall, unpublished data) of the same substance?
Answer: occurs whether the peptide is added to DNA 10 min before or after RecG

Question: What about the “time for half of bound peptide to dissociate” value (HJ substrate [2]; 0.015 μM (WRWYCR)2, 1 nM labeled HJ, 0.2 μM unlabeled HJ (200X), 4°C) of the same substance?
Answer: More than an hour

Question: And the “dissociation slower than RecG” value (HJ substrate [2]; peptide vs RecG, from HJ)?
Answer: about 2 X

Question: What about the “Fold reduced versus HJ” value (Flayed fork) of the same substance?
Answer: 43.9

Question: What about the “quenching of four central 2-AP bases” value (HJ substrate [3]; 4-fold excess of peptide dimer over substrate) of the same substance?
Answer: at least 1.6 fold

Question: And the “fold decrease in 2-AP fluorescence at 370 nm” value (“fold decrease” below) (HJ substrate [3]; HJ-1AP1 (central base), 0.2 μM dimer, 1:1)?
Answer: 1.2 fold

Question: What about the “fold decrease” value (HJ substrate [3]; HJ-1AP1 (central base), 0.8 μM dimer, 4:1) of the same substance?
Answer: 1.6 fold

Question: And the “fold decrease” value (HJ substrate [3]; HJ-1AP1 (central base), 1.6 μM dimer, 8:1)?
Answer: 1.8 fold

Question: What about the “fold decrease” value (HJ substrate [3]; HJ-3AP1 (central base), 0.2 μM dimer, 1:1) of the same substance?
Answer: 1.3 fold

Question: And the “fold decrease” value (HJ substrate [3]; HJ-3AP1 (central base), 0.8 μM dimer, 4:1)?
Answer: 2.0 fold

Question: And the “fold decrease” value (HJ substrate [3]; HJ-3AP1 (central base), 1.6 μM dimer, 8:1)?
Answer: 2.2 fold

Question: What about the “fold decrease” value (HJ substrate [3]; HJ-3AP2, 0.2 μM dimer, 1:1) of the same substance?
Answer: 1.0 fold

Question: And the “fold decrease” value (HJ substrate [3]; HJ-4AP1 (central base), 0.2 μM dimer, 1:1)?
Answer: 1.2 fold

Question: What about the “fold decrease” value (HJ substrate [3]; HJ-4AP1 (central base), 0.8 μM dimer, 4:1) of the same substance?
Answer: 1.9 fold

Question: What about the “fold decrease” value (HJ substrate [3]; HJ-4AP1 (central base), 1.6 μM dimer, 8:1) of the same substance?
Answer: 1.8 fold

Question: And the “fold decrease” value (HJ substrate [3]; HJ-4AP2 (central base), 0.05 μM dimer, 0.25:1)?
Answer: 1.0 fold

Question: And the “fold decrease” value (HJ substrate [3]; HJ-4AP2 (central base), 0.2 μM dimer, 1:1)?
Answer: 1.2 fold

Question: And the “fold decrease” value (HJ substrate [3]; HJ-4AP2 (central base), 0.8 μM dimer, 4:1)?
Answer: 2 fold and 2.0 fold

Question: What about the “fold decrease” value (HJ substrate [3]; HJ-4AP2 (central base), 1.6 μM dimer, 8:1) of the same substance?
Answer: 2.2 fold

Question: And the “fold decrease” value (HJ substrate [3]; HJ-4AP3, 0.05 μM dimer, 0.25:1)?
Answer: 1.0 fold

Question: And the “fold decrease” value (HJ substrate [3]; HJ-4AP3, 0.2 μM dimer, 1:1)?
Answer: 1.2 fold

Question: What about the “fold decrease” value (HJ substrate [3]; HJ-4AP4, 0.05 μM dimer, 0.25:1) of the same substance?
Answer: 1.0 fold

Question: What about the “fold decrease” value (HJ substrate [3]; HJ-4AP4, 0.2 μM dimer, 1:1) of the same substance?
Answer: 1.0 fold

Question: And the “fold decrease” value (HJ substrate [3]; HJ-4AP4, 0.8 μM dimer, 4:1)?
Answer: 1.2 fold

Question: What about the “fold decrease” value (HJ substrate [3]; HJ-4AP4, 1.6 μM dimer, 8:1) of the same substance?
Answer: 1.2 fold

Question: What about the “quenching of 2-AP in the center of HJ and replication forks” value (HJ substrate [3]; center of both HJ and replication forks) of the same substance?
Answer: quench the fluorescence of 2-AP bases

Question: And the “quenching of central bases, preliminary set” value (HJ substrate [3]; the eighth central base, Boldt and Segall, unpublished data, preliminary)?
Answer: 1.6 X

Question: And the “Fold reduced versus HJ” value (Lagging strand fork)?
Answer: 5.5

Question: What about the “fold decrease” value (flayed duplex molecule; Flayed-1AP1 (central base), 1.6 μM dimer, 8:1) of the same substance?
Answer: 1.3 fold

Question: What about the “fold decrease” value (flayed duplex molecule; Flayed-4AP1 (central base), 0.8 μM dimer, 4:1) of the same substance?
Answer: 1.2 fold

Question: What about the “2-AP quenching” value (flayed duplex molecule; Flayed-4AP1, 4AP2 and 4AP3, compared with leading strand fork) of the same substance?
Answer: even less sensitive to quenching

Question: What about the “fold decrease” value (flayed duplex molecule; Flayed-4AP2 (central base), 0.05 μM dimer, 0.25:1) of the same substance?
Answer: 1.0 fold

Question: And the “fold decrease” value (flayed duplex molecule; Flayed-4AP2 (central base), 0.8 μM dimer, 4:1)?
Answer: 1.3 fold

Question: And the “fold decrease” value (flayed duplex molecule; Flayed-4AP3, 0.05 μM dimer, 0.25:1)?
Answer: 1.0 fold

Question: And the “fold decrease” value (flayed duplex molecule; Flayed-4AP3, 0.8 μM dimer, 4:1)?
Answer: 1.2 fold

Question: What about the “fold decrease” value (flayed duplex molecule; Flayed-4AP3, 1.6 μM dimer, 8:1) of the same substance?
Answer: 1.3 fold

Question: What about the “fold decrease” value (flayed duplex molecule; Flayed-4AP4, 0.05 μM dimer, 0.25:1) of the same substance?
Answer: 1.0 fold

Question: What about the “fold decrease” value (flayed duplex molecule; Flayed-4AP4, 0.2 μM dimer, 1:1) of the same substance?
Answer: 1.0 fold

Question: What about the “fold decrease” value (flayed duplex molecule; Flayed-4AP4, 1.6 μM dimer, 8:1) of the same substance?
Answer: 1.2 fold
